Data reported in ChEMBL document CHEMBL1152473, “Synthesis, characterization and antibacterial activity of some triazole Mannich bases carrying diphenylsulfone moieties” (2009).
In brackets after ≈: the same amount, converted by molar mass. Activity calls are given as the source filed them. No cut-off for these calls is given here.

What was measured:
Assay type in all cases: functional
Enterococcus faecalis = experiment: Antibacterial activity against Enterococcus faecalis ATCC 19433 after 18 to 24 hrs by liquid broth method
Outline: (§1)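 Serial two-fold dilution in liquid broth in 96-well plates. Compounds were added from DMSO stock solutions to give final levels of 1024, 512, 256, 128, 64, 32, 16, 8, 4 and 2 (unit as printed unclear). Plates were incubated at 37 °C for 18–24 h.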

Staphylococcus aureus = experiment: Antibacterial activity against Staphylococcus aureus ATCC 12600 after 18 to 24 hrs by liquid broth method; outline: as §1
[1] = tested on: Staphylococcus epidermidis; experiment: Antibacterial activity against Staphylococcus epidermidis ATCC 14990 after 18 to 24 hrs by liquid broth method; outline: as §1
Bacillus subtilis = experiment: Antibacterial activity against Bacillus subtilis ATCC 6633 after 18 to 24 hrs by liquid broth method; outline: as §1
Acinetobacter baumannii = experiment: Antibacterial activity against Acinetobacter baumannii ATCC 19606 after 18 to 24 hrs by liquid broth method; details: ATCC 19606 = CIP 70.34 = JCM 6841; outline: as §1
Citrobacter freundii = experiment: Antibacterial activity against Citrobacter freundii ATCC 8090 after 18 to 24 hrs by liquid broth method; outline: as §1
Pseudomonas aeruginosa = experiment: Antibacterial activity against Pseudomonas aeruginosa ATCC 9027 after 18 to 24 hrs by liquid broth method; outline: as §1

Row | Structure (SMILES) | MIC (Enterococcus faecalis) | MIC (Staphylococcus aureus) | MIC [1] | MIC (Bacillus subtilis) | MIC (Acinetobacter baumannii) | MIC (Citrobacter freundii) | MIC (Pseudomonas aeruginosa)
1 | Nn1c(-c2ccc(S(=O)(=O)c3ccc(Cl)cc3)cc2)n[nH]c1=S | inactive | 1020 µg/mL (≈ 2790 µM) | 512 µg/mL (≈ 1400 µM) | 1020 µg/mL (≈ 2790 µM) | 128 µg/mL (≈ 349 µM) | 1020 µg/mL (≈ 2790 µM) | inactive
2 | COc1ccccc1/C=N/n1c(-c2ccc(S(=O)(=O)c3ccccc3)cc2)nn(CN2CCOCC2)c1=S | > 1020 µg/mL | 512 µg/mL (≈ 931 µM) | inactive | 512 µg/mL (≈ 931 µM) | 512 µg/mL (≈ 931 µM) | inactive | > 1020 µg/mL
3 | O=S(=O)(c1ccccc1)c1ccc(-c2n[nH]c(=S)n2/N=C/c2ccco2)cc1 | inactive | 512 µg/mL (≈ 1250 µM) | inactive | inactive | 128 µg/mL (≈ 312 µM) | inactive | 256 µg/mL (≈ 624 µM)
4 | CCCn1c(S)nnc1-c1ccc(S(=O)(=O)c2ccc(Cl)cc2)cc1 | > 1020 µg/mL | 512 µg/mL (≈ 1300 µM) | inactive | 1020 µg/mL (≈ 2600 µM) | > 1020 µg/mL | 512 µg/mL (≈ 1300 µM) | inactive
5 | O=C(N[C@H](CO)[C@H](O)c1ccc([N+](=O)[O-])cc1)C(Cl)Cl [CHLORAMPHENICOL] | 64 µg/mL (≈ 198 µM) | 64 µg/mL (≈ 198 µM) | 64 µg/mL (≈ 198 µM) | 64 µg/mL (≈ 198 µM) | 128 µg/mL (≈ 396 µM) | 128 µg/mL (≈ 396 µM) | 64 µg/mL (≈ 198 µM)
6 | CCCn1c(-c2ccc(S(=O)(=O)c3ccc(Br)cc3)cc2)nn(CN2CCOCC2)c1=S | 512 µg/mL (≈ 953 µM) | inactive | inactive | > 1020 µg/mL | > 1020 µg/mL | 256 µg/mL (≈ 476 µM) | > 1020 µg/mL
7 | O=S(=O)(c1ccc(Cl)cc1)c1ccc(-c2n[nH]c(=S)n2/N=C/c2ccccc2)cc1 | inactive | 1020 µg/mL (≈ 2250 µM) | 1020 µg/mL (≈ 2250 µM) | inactive | 512 µg/mL (≈ 1130 µM) | inactive | 512 µg/mL (≈ 1130 µM)
8 | O=[N+]([O-])c1cccc(/C=N/n2c(-c3ccc(S(=O)(=O)c4ccccc4)cc3)nn(CN3CCOCC3)c2=S)c1 | 1020 µg/mL (≈ 1810 µM) | 512 µg/mL (≈ 907 µM) | inactive | 1020 µg/mL (≈ 1810 µM) | 512 µg/mL (≈ 907 µM) | inactive | 1020 µg/mL (≈ 1810 µM)
9 | CCCn1c(-c2ccc(S(=O)(=O)c3ccc(Cl)cc3)cc2)nn(CN2CCOCC2)c1=S | 1020 µg/mL (≈ 2080 µM) | inactive | inactive | > 1020 µg/mL | > 1020 µg/mL | 256 µg/mL (≈ 519 µM) | > 1020 µg/mL
10 | O=S(=O)(c1ccccc1)c1ccc(-c2n[nH]c(=S)n2/N=C/c2ccccc2)cc1 | inactive | 512 µg/mL (≈ 1220 µM) | > 1020 µg/mL | inactive | > 1020 µg/mL | inactive | 1020 µg/mL (≈ 2440 µM)
11 | CN(C)c1ccc(/C=N/n2c(-c3ccc(S(=O)(=O)c4ccccc4)cc3)n[nH]c2=S)cc1 | inactive | 1020 µg/mL (≈ 2210 µM) | inactive | 64 µg/mL (≈ 138 µM) | 512 µg/mL (≈ 1100 µM) | inactive | > 1020 µg/mL
12 | O=S(=O)(c1ccc(Cl)cc1)c1ccc(-c2nn(CN3CCOCC3)c(=S)n2/N=C/c2ccccc2)cc1 | 512 µg/mL (≈ 924 µM) | 1020 µg/mL (≈ 1850 µM) | inactive | inactive | 1020 µg/mL (≈ 1850 µM) | inactive | 1020 µg/mL (≈ 1850 µM)
13 | O=[N+]([O-])c1cccc(/C=N/n2c(-c3ccc(S(=O)(=O)c4ccccc4)cc3)n[nH]c2=S)c1 | inactive | 256 µg/mL (≈ 550 µM) | inactive | 512 µg/mL (≈ 1100 µM) | 1020 µg/mL (≈ 2200 µM) | inactive | 512 µg/mL (≈ 1100 µM)
14 | O=S(=O)(c1ccccc1)c1ccc(-c2nn(CN3CCOCC3)c(=S)n2/N=C/c2ccco2)cc1 | 512 µg/mL (≈ 1000 µM) | 512 µg/mL (≈ 1000 µM) | inactive | 1020 µg/mL (≈ 2010 µM) | 512 µg/mL (≈ 1000 µM) | > 1020 µg/mL | 512 µg/mL (≈ 1000 µM)
15 | CCCn1c(S)nnc1-c1ccc(S(=O)(=O)c2ccc(Br)cc2)cc1 | > 1020 µg/mL | 256 µg/mL (≈ 584 µM) | inactive | 1020 µg/mL (≈ 2340 µM) | 1020 µg/mL (≈ 2340 µM) | 256 µg/mL (≈ 584 µM) | inactive
16 | CN(C)c1ccc(/C=N/n2c(-c3ccc(S(=O)(=O)c4ccccc4)cc3)nn(CN3CCOCC3)c2=S)cc1 | > 1020 µg/mL | 1020 µg/mL (≈ 1820 µM) | inactive | 512 µg/mL (≈ 910 µM) | 1020 µg/mL (≈ 1820 µM) | inactive | > 1020 µg/mL
17 | CCCn1c(S)nnc1-c1ccc(S(=O)(=O)c2ccccc2)cc1 | > 1020 µg/mL | > 1020 µg/mL | > 1020 µg/mL | > 1020 µg/mL | > 1020 µg/mL | > 1020 µg/mL | > 1020 µg/mL
18 | O=S(=O)(c1ccccc1)c1ccc(-c2nn(CN3CCOCC3)c(=S)n2/N=C/c2ccccc2)cc1 | 1020 µg/mL (≈ 1970 µM) | 512 µg/mL (≈ 985 µM) | inactive | 512 µg/mL (≈ 985 µM) | > 1020 µg/mL | > 1020 µg/mL | > 1020 µg/mL
19 | CCCn1c(-c2ccc(S(=O)(=O)c3ccccc3)cc2)nn(CN2CCOCC2)c1=S | 1020 µg/mL (≈ 2230 µM) | inactive | > 1020 µg/mL | > 1020 µg/mL | > 1020 µg/mL | 512 µg/mL (≈ 1120 µM) | > 1020 µg/mL
20 | COc1ccccc1/C=N/n1c(-c2ccc(S(=O)(=O)c3ccccc3)cc2)n[nH]c1=S | inactive | 128 µg/mL (≈ 284 µM) | inactive | 128 µg/mL (≈ 284 µM) | 256 µg/mL (≈ 568 µM) | inactive | 512 µg/mL (≈ 1140 µM)
21 | Nn1c(-c2ccc(S(=O)(=O)c3ccccc3)cc2)n[nH]c1=S | > 1020 µg/mL | 512 µg/mL (≈ 1540 µM) | 128 µg/mL (≈ 385 µM) | 1020 µg/mL (≈ 3080 µM) | 512 µg/mL (≈ 1540 µM) | > 1020 µg/mL | > 1020 µg/mL
